The values below come from PubChem BioAssay AID623969 (Broad Institute, 2012).

Values joined by “and” are separate entries in the source; they are usually repeats but may differ in a detail not shown here. Equal entries are not always repeated.

This assay has as its system S. cerevisiae growth in glycerol medium, OD600, 48 h. Briefly: yeast growth reduction with glycerol carbon source – OD600, powder samples, set 3, dose response (AID 623969). Put shortly: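 Dosing – pinned compound dilution series · Test system – S. cerevisiae yeast on glycerol · Measured by – optical density at 600 nm · Times – 48 h exposure, 30 °C, no shaking · Buffer or medium – CSM medium supplemented with glycerol as carbon source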

As usually defined, the AC50 is the concentration at which the activity in the assay is half-maximal. As for `CCOC(=O)N1C(=O)C2(CCCCC2)N(c2ccc(Cl)cc2)C1=S`, the AC50 is 8.26 nM.

Consider `CCOC(=O)N1C(=O)C2(CCCCC2)N(c2ccc(C)cc2)C1=S`, for which the AC50 is 15 nM and 13.6 nM.

For `C/C=C/[C@@H]1[C@H]2C[C@@H](C)CC[C@@H]2C(C)=C[C@H]1C(=O)c1c(O)c(-c2ccc(O)cc2)c[nH]c1=O`, the AC50 is 33.5 nM.

As for `CC1/C=C/C=C\C=C\C=C\C=C\C=C\C=C\C(O[C@H]2OC(C)C(O)C(N)C2O)CC2OC(O)(CC(O)CC(O)C(O)CCC(O)CC(O)CC(=O)OC(C)C(C)C1O)CC(O)C2C(=O)O` (stereo partly drawn), the AC50 is 234 nM.

As for `CCOC(=O)N1C(=O)C2(CCCCC2)N(c2ccccc2)C1=S`, the AC50 is 20 nM.

For the compound `CCOC(=O)N1C(=O)C2(CCCCC2)N(c2cccc(C)c2)C1=S`, the AC50 is 27.6 nM.

`CCOC(=O)N1C(=O)C2(CCCCC2)N(c2ccc(F)cc2)C1=S`: the AC50 was 5.61 nM.

For `CCOC(=O)N1C(=O)C2(CCCCC2)N(c2ccc(C#N)cc2)C1=S`, the AC50 was 4.81 nM.
